Values after ≈ are worked out from the molar mass of the structure shown.

For orientation: inhibition means the relative decrease from the control value, in per cent.

Assay type in all cases: functional
The test system of assay [1] is Simian virus 40. Kind of assay: Inhibition of SV40 DNA replication assessed as [alpha32P]dATP formation at 500 uM after 90 mins by agarose gel electrophoresis. The note with it: Betapolyomavirus macacae, 1.5 h. The method in brief:
(§1)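 Cell-free SV40 DNA replication in Tris creatine phosphate buffer (pH 7.7) with creatine kinase, 7 mM MgCl2, 0.5 mM DTT, 4 mM ATP, 200 µM UTP/GTP/CTP, 100 µM dATP/dGTP/dCTP, SV40 T-Ag, origin-containing pUC DNA and replication proteins. The [α-32P]dATP variant ran 90 min at 37 °C, was stopped with EDTA/SDS/tRNA, and DNA was resolved on 1.0% agarose (12-14 h, 2 V/cm) and autoradiographed.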

The subject of a further assay is SK-MEL-2. Description: Cytotoxicity against human SK-MEL-2 cells. Particulars: read-out: ED50 (the source's name).
Another assay relates to XF498. Kind of assay: Cytotoxicity against human XF498 cells. The note with it: read-out: ED50 (the source's name).
Another assay has as its system A549. Description: Cytotoxicity against human A549 cells. Particulars: read-out: ED50 (the source's name).
The subject of a further assay is SK-OV-3. Description: Cytotoxicity against human SKOV3 cells. Particulars: read-out: ED50 (the source's name).
Assay [2] concerns Simian virus 40. Kind of assay: Inhibition of SV40 DNA replication assessed as [alpha32P]dATP formation at 250 uM after 90 mins by agarose gel electrophoresis. The note with it: Betapolyomavirus macacae, 1.5 h. In short, it runs like this:
as §1

A further assay relates to HCT-15. Description: Cytotoxicity against human HCT15 cells. The note with it: read-out: ED50 (the source's name).
For assay [3], the system named is Simian virus 40. Kind of assay: Inhibition of SV40 DNA replication assessed as [alpha32P]dATP formation at 125 uM after 90 mins by agarose gel electrophoresis. The note with it: Betapolyomavirus macacae, 1.5 h. The method in brief:
as §1

In the case of `C#CCCCCCCCCCCCCCCCC/C=C\CCCC/C=C\CCCCC#C[C@@H](O)C#CCCCCCC/C=C/[C@H](O)C#C`, the inhibition at 500 µM in the assay on Simian virus 40 [1] turned out to be 100%. Further, the EC50 with SK-MEL-2 is 1.5 µg/mL (≈ 2.28 µM); in the assay on XF498 it was 5.8 µg/mL (≈ 8.83 µM); with A549 it was > 10 µg/mL; in the assay with SK-OV-3 it was 1.5 µg/mL (≈ 2.28 µM); with HCT-15 it was 2.5 µg/mL (≈ 3.8 µM). Moreover, in the assay on Simian virus 40 [2], the inhibition at 250 µM was 70%. For the same compound, in the assay with Simian virus 40 [3], the inhibition at 125 µM came to 40%.
Turning to `C#C/C=C\CCCCCCCCCCCCCCC/C=C\CCCC/C=C\CCCCC#C[C@@H](O)C#CCCCCCC/C=C/[C@H](O)C#C`, in the assay with Simian virus 40 [1], the inhibition at 500 µM was determined as 100%. Besides, the EC50 with SK-MEL-2 was 0.8 µg/mL (≈ 1.2 µM); with XF498, 2.5 µg/mL (≈ 3.74 µM); in the assay with A549, 11.3 µg/mL (≈ 16.9 µM); in the assay with SK-OV-3 it was 2.2 µg/mL (≈ 3.29 µM); in the assay with HCT-15, 1.7 µg/mL (≈ 2.54 µM). For the same compound, the inhibition at 250 µM in the assay on Simian virus 40 [2] came out at 86%. For the same compound, the inhibition at 125 µM in the assay on Simian virus 40 [3] is 59%.
Regarding `C#C/C=C\CCCCCCCCCCCCCC/C=C\CCC/C=C/C(O)CCCCC#C[C@H](O)C#CCCCCCC/C=C/[C@H](O)C#C` (some centres not stated), the inhibition at 500 µM in the assay on Simian virus 40 [1] worked out at 100%. In addition, the EC50 in the assay with SK-MEL-2 was 2.3 µg/mL (≈ 3.43 µM); with XF498, 8 µg/mL (≈ 11.9 µM); in the assay on A549, 26.3 µg/mL (≈ 39.2 µM); in the assay on SK-OV-3, 1.9 µg/mL (≈ 2.83 µM); in the assay on HCT-15, 5 µg/mL (≈ 7.45 µM). The inhibition at 250 µM in the assay with Simian virus 40 [2] came to 94%. Also, the inhibition at 125 µM with Simian virus 40 [3] is 79%.
In the case of `C#C/C=C\CCCCCCCCCCCCC/C=C\CCCC/C=C\CCCCC#C[C@@H](O)C#CCCCCCC/C=C/[C@H](O)C#C` [NOR-3S,14S-PETROCORTYNE A], in the assay with Simian virus 40 [1], the inhibition at 500 µM was determined as 70%. Moreover, the EC50 in the assay with SK-MEL-2 was found to be 3.8 µg/mL (≈ 5.93 µM); in the assay with XF498, 6.1 µg/mL (≈ 9.52 µM); in the assay on A549, 7.3 µg/mL (≈ 11.4 µM); in the assay on SK-OV-3, 4.4 µg/mL (≈ 6.86 µM); in the assay on HCT-15, 3.5 µg/mL (≈ 5.46 µM). In addition, in the assay on Simian virus 40 [2], the inhibition at 250 µM amounted to 47%. The inhibition at 125 µM in the assay on Simian virus 40 [3] was found to be 12%.
`C#C/C=C\CCCCCCCCCCCCCC/C=C\CCCC/C=C\CCCCc1cc(=O)cc(CCCCCC/C=C/C(O)C#C)o1` (configuration not stated) [PETROCORTYNE C]: the inhibition at 500 µM with Simian virus 40 [1] was determined as 100%. Moreover, the EC50 in the assay with SK-MEL-2 is 2.4 µg/mL (≈ 3.58 µM); with XF498, > 10 µg/mL; in the assay on A549 it was > 10 µg/mL; with SK-OV-3, 0.7 µg/mL (≈ 1.04 µM); with HCT-15 it was 7.5 µg/mL (≈ 11.2 µM). Moreover, the inhibition at 250 µM in the assay with Simian virus 40 [2] is 100%. Besides, the inhibition at 125 µM in the assay with Simian virus 40 [3] was 89%.
Turning to `C#C/C=C\CCCCCCCCCCCCC/C=C/C(=O)CCCC/C=C\CCCCC#C[C@@H](O)C#CCCCCCC/C=C/[C@H](O)C#C` [PETROTETRAYNDIOL C], in the assay on Simian virus 40 [1], the inhibition at 500 µM turned out to be 81%. Besides, the EC50 in the assay with SK-MEL-2 was 4.1 µg/mL (≈ 6.13 µM); with A549, > 10 µg/mL; in the assay with SK-OV-3, 4.2 µg/mL (≈ 6.28 µM); with HCT-15, 5.7 µg/mL (≈ 8.52 µM). The inhibition at 250 µM in the assay with Simian virus 40 [2] stood at 46%. Further, the inhibition at 125 µM in the assay on Simian virus 40 [3] was 45%.
`C#C/C=C\CCCCCCCCCCCCCCC(=O)CCCCC/C=C\CCCCC#CC(O)C#CCCCCCC/C=C/C(O)C#C` (configuration not stated) [PETROTETRAYNDIOL D]: the inhibition at 500 µM in the assay with Simian virus 40 [1] was 100%. Also, the EC50 in the assay with SK-MEL-2, with XF498, with A549, with SK-OV-3 and in the assay on HCT-15 was > 10 µg/mL throughout. In addition, in the assay with Simian virus 40 [2], the inhibition at 250 µM worked out at 80%. In addition, the inhibition at 125 µM in the assay with Simian virus 40 [3] is 66%.
On to `C#CCCCCCCCCCCCCCCCC/C=C\CCCC/C=C\CC/C=C/C#C[C@@H](O)C#CCCCCCC/C=C/[C@H](O)C#C` [PETROTETRAYNDIOL E], for which the inhibition at 500 µM with Simian virus 40 [1] stood at 100%. Further, the EC50 with SK-MEL-2 was determined as 1.1 µg/mL (≈ 1.68 µM); in the assay on XF498, 3.4 µg/mL (≈ 5.19 µM); in the assay with A549, 24.5 µg/mL (≈ 37.4 µM); in the assay with SK-OV-3 it was 1.7 µg/mL (≈ 2.6 µM); in the assay with HCT-15, 1.8 µg/mL (≈ 2.75 µM). In the assay on Simian virus 40 [2], the inhibition at 250 µM was found to be 83%. Further, in the assay on Simian virus 40 [3], the inhibition at 125 µM came out at 62%.
With `C#C/C=C\CCCCCCCCCCCCCC/C=C\CCCC/C=C\CCCCC#CC(=O)C#CCCCCCC/C=C/[C@H](O)C#C` [PETROTETRAYNOL A], in the assay on Simian virus 40 [1], the inhibition at 500 µM worked out at 100%. The EC50 in the assay on SK-MEL-2 was 5.2 µg/mL (≈ 7.96 µM); in the assay with XF498 it was > 30 µg/mL; in the assay on A549, > 30 µg/mL; in the assay on SK-OV-3, 4.6 µg/mL (≈ 7.04 µM); with HCT-15, > 30 µg/mL. Also, in the assay on Simian virus 40 [2], the inhibition at 250 µM came out at 100%. In addition, the inhibition at 125 µM in the assay with Simian virus 40 [3] was determined as 76%.
With `C#C/C=C\CCCCCCCCCCCCCC/C=C\CCCC/C=C\CCCC(O)C#CC(O)C#CCCCCCC/C=C/[C@H](O)C#C` (some centres not stated) [PETROTETRAYNTRIOL A], in the assay with Simian virus 40 [1], the inhibition at 500 µM was determined as 100%. Moreover, the EC50 was 3.9 µg/mL (≈ 5.81 µM) in the assay with SK-MEL-2; 18.5 µg/mL (≈ 27.6 µM) in the assay with XF498; > 30 µg/mL in the assay on A549; 4.2 µg/mL (≈ 6.26 µM) with SK-OV-3; 12.9 µg/mL (≈ 19.2 µM) with HCT-15. Further, the inhibition at 250 µM in the assay on Simian virus 40 [2] was determined as 77%. For the same compound, the inhibition at 125 µM in the assay on Simian virus 40 [3] is 63%.
For `C#C/C=C\CCCCCCCCCCCCCC/C=C\CCCC/C=C\CCCC/C=C\[C@@H](O)C#CCCCCCC/C=C/[C@H](O)C#C` [PETROTRIYNDIOL A], the inhibition at 500 µM in the assay with Simian virus 40 [1] amounted to 100%. The EC50 in the assay on SK-MEL-2 is 0.6 µg/mL (≈ 0.913 µM); with XF498 it was 1.3 µg/mL (≈ 1.98 µM); in the assay on A549 it was 1.8 µg/mL (≈ 2.74 µM); with SK-OV-3, 0.8 µg/mL (≈ 1.22 µM); in the assay on HCT-15, 0.8 µg/mL (≈ 1.22 µM). The inhibition at 250 µM in the assay on Simian virus 40 [2] is 90%. In the assay on Simian virus 40 [3], the inhibition at 125 µM stood at 62%.

(Values after ChEMBL document CHEMBL1150220, “Additional cytotoxic polyacetylenes from the marine sponge Petrosia species” (2001).)
